Calls of active or inactive are those of the source. The rule behind the calls is not given here.
Tests used:
Aspergillus fumigatus [1] = test: Antifungal activity against Aspergillus fumigatus at 10 mg/disk after 48 hrs; format: functional
Procedure, shortened: (§1)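 Paper disk diffusion assay against Aspergillus fumigatus on potato dextrose agar. Compound was applied per disk, and activity was recorded after 48 h incubation. Other assay conditions follow an earlier published method.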

Aspergillus fumigatus [2] = test: Antifungal activity against Aspergillus fumigatus at 5 mg/disk after 48 hrs; format: functional; procedure, shortened: as §1
Aspergillus fumigatus [3] = test: Antifungal activity against Aspergillus fumigatus at 1 mg/disk after 48 hrs; format: functional; procedure, shortened: as §1
Aspergillus fumigatus [4] = test: Antifungal activity against Aspergillus fumigatus up to 100 ug/disk after 48 hrs; format: functional, organism-based; procedure, shortened: as §1
Aspergillus fumigatus [5] = test: Antifungal activity against Aspergillus fumigatus at 0.5 mg/disk after 48 hrs; format: functional; procedure, shortened: as §1

SMILES | inhibition zone (IZ) (Aspergillus fumigatus [1]) [mm] | inhibition zone (IZ) (Aspergillus fumigatus [2]) [mm] | Activity (Aspergillus fumigatus [4]) | Activity (Aspergillus fumigatus [5]) | other results
C[C@@H]1[C@H](O)[C@@H](C)/C=C/C=C/C=C/C=C/C=C/C=C/C=C/[C@H](O[C@@H]2O[C@H](C)[C@@H](O)[C@H](N)[C@@H]2O)C[C@@H]2O[C@](O)(C[C@@H](O)C[C@@H](O)[C@H](O)CC[C@@H](O)C[C@@H](O)CC(=O)O[C@H]1C)C[C@H](O)[C@H]2C(=O)O [AMPHOTERICIN B] | 13 | 14 | – | – | inhibition zone (IZ) (Aspergillus fumigatus [3]): 11 mm
C[C@H]1C=CC2=CCC[C@H](O)[C@@H]2[C@H]1CC[C@@H](O)C[C@@H](O)CC(=O)O | – | – | inactive | – | –
CCOC(=O)C[C@H](O)C[C@H](O)CC[C@@H]1[C@@H]2C(=CCC[C@@H]2OC(=O)[C@@H](C)CC)C=C[C@@H]1C | – | – | – | inactive | Activity (Aspergillus fumigatus [1]): inactive; Activity (Aspergillus fumigatus [2]): inactive; Activity (Aspergillus fumigatus [3]): inactive
C[C@H]1C(=O)C=C2CCCC[C@@H]2[C@H]1CC[C@@H](O)C[C@@H](O)CC(=O)O | – | – | inactive | – | –
CC[C@H](C)C(=O)O[C@H]1CCC[C@@H]2C=C[C@H](C)[C@H](CC[C@@H](O)C[C@@H](O)CC(=O)[O-])[C@@H]12.[Na+] | 32 | 21 | – | inactive | inhibition zone (IZ) (Aspergillus fumigatus [3]): 16 mm
C[C@@H]1[C@H](CC[C@@H](O)C[C@@H](O)CC(=O)O)[C@H]2CCCCC2=C[C@H]1O | – | – | inactive | – | –
CC[C@H](C)C(=O)O[C@H]1CCC[C@@H]2CC[C@H](C)[C@H](CC[C@@H](O)C[C@@H](O)CC(=O)[O-])[C@H]21.[Na+] | 22 | 18 | – | inactive | –
